Assay results published in ChEMBL document CHEMBL1144873, “An orally bioavailable oxime ether capsid binder with potent activity against human rhinovirus” (J Med Chem, 2003).
In brackets after ≈: the same amount, converted by molar mass.

Legend:
MRC5 = assay: Cellular toxicity in MRC-5 cells; type: functional; conditions: Homo sapiens
rhinovirus B14 [1] = assay: Anti-HRV activity against HRV-14 strain; type: functional, organism-based, human rhinovirus type 14; conditions: Rhinovirus B
Human rhinovirus 1A = assay: Anti-HRV activity against HRV-1A strain; type: functional, organism-based, human rhinovirus type 1
How it was run: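 Cell-culture cytopathic effect (CPE) inhibition assay adapted from a microplate tissue-culture method. Each test was run in duplicate. EC50 was read both visually and by dye uptake. Results varied by generally no more than one dilution between duplicate runs and between read-out methods.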

KB [2] = assay: (§1) Cellular toxicity in KB cells; type: functional; conditions: Homo sapiens
rhinovirus B14 [3] = assay: Anti-HRV activity against HRV serotype 14; type: functional, organism-based, human rhinovirus type 14; conditions: Rhinovirus B
rhinovirus A63 = assay: Anti-HRV activity against HRV serotype 63; type: functional, organism-based; conditions: Rhinovirus A
rhinovirus A15 = assay: Anti-HRV activity against HRV serotype 15; type: functional, organism-based; conditions: Rhinovirus A
rhinovirus A51 = assay: Anti-HRV activity against HRV serotype 51; type: functional, organism-based; conditions: Rhinovirus A
rhinovirus A59 = assay: Anti-HRV activity against HRV serotype 59; type: functional, organism-based; conditions: Rhinovirus A
rhinovirus A16 = assay: Anti-HRV activity against HRV serotype 16; type: functional, organism-based; conditions: Rhinovirus A
rhinovirus A39 = assay: Anti-HRV activity against HRV serotype 39; type: functional, organism-based; conditions: Rhinovirus A
rhinovirus A85 = assay: Anti-HRV activity against HRV serotype 85; type: functional, organism-based; conditions: Rhinovirus A
rhinovirus A29 = assay: Anti-HRV activity against HRV serotype 29; type: functional, organism-based; conditions: Rhinovirus A
rhinovirus B70 = assay: Anti-HRV activity against HRV serotype 70; type: functional, organism-based; conditions: Rhinovirus B
rhinovirus A9 = assay: Anti-HRV activity against HRV serotype 9; type: functional, organism-based; conditions: Rhinovirus A
rhinovirus B86 = assay: Anti-HRV activity against HRV serotype 86; type: functional, organism-based; conditions: Rhinovirus B
rhinovirus A2 [4] = assay: Anti-HRV activity against HRV serotype 2; type: functional, organism-based, human rhinovirus type 2; conditions: Rhinovirus A
rhinovirus A89 = assay: Anti-HRV activity against HRV serotype 89; type: functional, organism-based, human rhinovirus type 89; conditions: Rhinovirus A
rhinovirus B72 = assay: Anti-HRV activity against HRV serotype 72; type: functional, organism-based; conditions: Rhinovirus B
rhinovirus A45 = assay: Anti-HRV activity against HRV serotype 45; type: functional, organism-based; conditions: Rhinovirus A
KB [5] = assay: as §1; type: functional; conditions: Homo sapiens; remark: listed apart in the source
rhinovirus A2 [6] = assay: Anti-HRV activity against HRV-2 strain; type: functional, organism-based, human rhinovirus type 2; conditions: Rhinovirus A
KB [7] = assay: Cellular toxicity against KB cells in HRV-14 strain; type: functional; conditions: Homo sapiens
Human rhinovirus sp. = assay: Percent inhibition of 100 HRV strains by the compound at a concentration of 0.064 ug/ml; type: functional

| SMILES | CC50 (MRC5) [µg/mL] | EC50 (rhinovirus B14 [1]) [µg/mL] | EC50 (Human rhinovirus 1A) [µg/mL] | CC50 (KB [2]) [µg/mL] | CC50 (KB [5]) [µg/mL] | EC50 (rhinovirus A2 [6]) [µg/mL] | other results |
| --- | --- | --- | --- | --- | --- | --- | --- |
| CCO/N=C/c1ccc(OCCC2CCN(c3ccc(Cl)nn3)CC2)cc1 | > 50 | 0.002 (≈ 0.00514 µM) | < 0.16 | 0.8 (≈ 2.06 µM) |  |  |  |
| Cc1cc(CCCOc2c(C)cc(-c3noc(C(F)(F)F)n3)cc2C)on1 [PLECONARIL] |  |  |  |  |  |  | EC50 (rhinovirus B14 [3]): 0.0313 µg/mL (≈ 0.0821 µM); EC50 (rhinovirus A63): 0.0623 µg/mL (≈ 0.163 µM); EC50 (rhinovirus A15): 0.0698 µg/mL (≈ 0.183 µM); EC50 (rhinovirus A51): 0.0304 µg/mL (≈ 0.0797 µM); EC50 (rhinovirus A59): 0.387 µg/mL (≈ 1.02 µM); EC50 (rhinovirus A16): 0.108 µg/mL (≈ 0.283 µM); EC50 (rhinovirus A39): 0.0449 µg/mL (≈ 0.118 µM); EC50 (rhinovirus A85): 0.034 µg/mL (≈ 0.0892 µM); EC50 (rhinovirus A29): 0.0454 µg/mL (≈ 0.119 µM); EC50 (rhinovirus B70): 0.0539 µg/mL (≈ 0.141 µM); EC50 (rhinovirus A9): 0.0372 µg/mL (≈ 0.0974 µM); EC50 (rhinovirus B86): 0.07 µg/mL (≈ 0.184 µM); EC50 (rhinovirus A2 [4]): 0.0265 µg/mL (≈ 0.0694 µM); EC50 (rhinovirus A89): 0.0293 µg/mL (≈ 0.0769 µM); EC50 (rhinovirus B72): 0.469 µg/mL (≈ 1.23 µM); EC50 (rhinovirus A45): 1.91 µg/mL (≈ 5 µM) |
| NNC(=O)c1ccc(OCCC2CCN(c3ccc(Cl)nn3)CC2)cc1 | > 50 |  | 8.52 (≈ 22.7 µM) |  | 20 (≈ 53.2 µM) | 4 (≈ 10.6 µM) |  |
| CCOC(=O)c1ccc(OCCC2CCN(c3ccc(C)nn3)CC2)cc1 [PIRODAVIR] | > 50 | 0.0016 (≈ 0.00433 µM) | < 0.16 |  |  |  | EC50 (rhinovirus B14 [3]): 0.00365 µg/mL (≈ 0.00988 µM); EC50 (rhinovirus A63): 0.00083 µg/mL (≈ 0.00225 µM); EC50 (rhinovirus A15): 0.00702 µg/mL (≈ 0.019 µM); EC50 (rhinovirus A51): 0.00521 µg/mL (≈ 0.0141 µM); EC50 (rhinovirus A59): 0.00437 µg/mL (≈ 0.0118 µM); EC50 (rhinovirus A16): 0.0152 µg/mL (≈ 0.0412 µM); EC50 (rhinovirus A39): 0.0018 µg/mL (≈ 0.00487 µM); EC50 (rhinovirus A85): 0.00472 µg/mL (≈ 0.0128 µM); EC50 (rhinovirus A29): 0.00374 µg/mL (≈ 0.0101 µM); CC50 (KB [7]): > 1 µg/mL; EC50 (rhinovirus B70): 0.00214 µg/mL (≈ 0.00579 µM); EC50 (rhinovirus A9): 0.00205 µg/mL (≈ 0.00555 µM); EC50 (rhinovirus B86): 0.00956 µg/mL (≈ 0.0259 µM); EC50 (rhinovirus A2 [4]): 0.00277 µg/mL (≈ 0.0075 µM); EC50 (rhinovirus A89): 0.0057 µg/mL (≈ 0.0154 µM); inhibition at 0.064 µg/mL (Human rhinovirus sp.): 80%; EC50 (rhinovirus B72): 0.0348 µg/mL (≈ 0.0941 µM); EC50 (rhinovirus A45): > 5 µg/mL |
| C=CCO/N=C/c1ccc(OCCC2CCN(c3ccc(Cl)nn3)CC2)cc1 |  | 0.006 (≈ 0.015 µM) |  | 0.4 (≈ 0.998 µM) | 0.5 (≈ 1.25 µM) | 0.006 (≈ 0.015 µM) |  |
| Clc1ccc(N2CCC(CCOc3ccc(/C=N/OCc4ccccc4)cc3)CC2)nn1 |  | 0.4 (≈ 0.887 µM) |  | 0.6 (≈ 1.33 µM) | 0.6 (≈ 1.33 µM) | 0.9 (≈ 2 µM) |  |
| CO/N=C(\C)c1ccc(OCCC2CCN(c3ccc(C)nn3)CC2)cc1 |  | 0.023 (≈ 0.0624 µM) |  | > 1 | > 1 | 0.08 (≈ 0.217 µM) |  |
| CCO/N=C(\C)c1ccc(OCCC2CCN(c3ccc(C)nn3)CC2)cc1 |  | 0.004 (≈ 0.0105 µM) |  | > 1 | > 1 | 0.01 (≈ 0.0261 µM) |  |
| CCCO/N=C/c1ccc(OCCC2CCN(c3ccc(Cl)nn3)CC2)cc1 |  | 0.01 (≈ 0.0248 µM) |  | 0.4 (≈ 0.993 µM) | > 1 | 0.004 (≈ 0.00993 µM) |  |
| CCC(=O)c1ccc(OCCC2CCN(c3ccc(Cl)nn3)CC2)cc1 | > 50 |  | < 0.16 |  | 7 (≈ 18.7 µM) | 0.6 (≈ 1.6 µM) |  |
| CC(C)S(=O)(=O)n1c(N)nc2ccc(/C(=N/O)c3ccccc3)cc21 [ENVIROXIME] |  |  |  |  | 2 (≈ 5.58 µM) | 0.009 (≈ 0.0251 µM) |  |
| CCOC(=O)c1ccc(OCCC2CCN(c3ccc(Cl)nn3)CC2)cc1 | > 50 |  | < 0.16 |  | 50 (≈ 128 µM) | < 0.05 |  |
| CCC/N=C/c1ccc(OCCC2CCN(c3ccc(Cl)nn3)CC2)cc1 | > 50 |  | 4.12 (≈ 10.6 µM) |  | 30 (≈ 77.5 µM) | 6 (≈ 15.5 µM) |  |
| CC/C(=N\OC)c1ccc(OCCC2CCN(c3ccc(Cl)nn3)CC2)cc1 |  | 0.2 (≈ 0.496 µM) |  | 0.6 (≈ 1.49 µM) | > 1 | 0.4 (≈ 0.993 µM) |  |
| CO/N=C/c1ccc(OCCC2CCN(c3ccc(C)nn3)CC2)cc1 |  | 0.004 (≈ 0.0113 µM) |  | > 1 | > 1 | 0.15 (≈ 0.423 µM) |  |
| CC(C)O/N=C/c1ccc(OCCC2CCN(c3ccc(Cl)nn3)CC2)cc1 |  | 0.018 (≈ 0.0447 µM) |  | 0.7 (≈ 1.74 µM) | 1 (≈ 2.48 µM) | 0.02 (≈ 0.0496 µM) |  |
| O=Cc1ccc(OCCC2CCN(c3ccc(Cl)nn3)CC2)cc1 | > 50 |  | 9.72 (≈ 28.1 µM) |  | 20 (≈ 57.8 µM) | 2 (≈ 5.78 µM) |  |
| Cc1ccc(N2CCC(CCOc3ccc(/C=N/O)cc3)CC2)nn1 |  | 0.062 (≈ 0.182 µM) |  | > 0.25 | > 0.25 | > 0.25 |  |
| CN/N=C/c1ccc(OCCC2CCN(c3ccc(Cl)nn3)CC2)cc1 | > 50 |  | 1.01 (≈ 2.7 µM) |  | 10 (≈ 26.7 µM) | 2 (≈ 5.35 µM) |  |
